# Shown are actives, neighbours in structure and some others; about 2.3% of the full set was active somewhere.
# LMPTP inh: blocks human LMPTP phosphatase | P24666 | recombinant LMPTP-A, OMFP fluorogenic substrate, fluorescence intensity | inhibition, % at 20 µM | actives 0.22% (n = 360,000);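 active = compounds that cut the enzyme signal by at least half of the control window in the single-dose screen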;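 also: plate controls were DMSO wells with enzyme plus substrate for no effect and substrate without enzyme for full effect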
#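 Test system – LMPTP-A enzyme · Amount – LMPTP-A at 0.625 nM final in the reaction · Buffer or medium – Bis-Tris pH 6.0, DTT, detergent · Reagent – OMFP 400 µM · Doses – single 20 µM dose · Schedule – reaction 50 min, room temperature, dark · Detection – fluorescence intensity of OMFP turnover product · Evaluation – percent inhibition versus substrate-only and uninhibited controls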
# DNMT1 block: blocks human DNA methyltransferase DNMT1; P26358; DNMT1 molecular beacon, Hinp1I cleavage, fluorescence; inhibition (reported as % activation of signal), % at 10 µM; actives 0.83% (n = 360,000); AID 588458; in the data active = inhibition above about 50%
# Target sequence (P26358 504-1616 limits assumed): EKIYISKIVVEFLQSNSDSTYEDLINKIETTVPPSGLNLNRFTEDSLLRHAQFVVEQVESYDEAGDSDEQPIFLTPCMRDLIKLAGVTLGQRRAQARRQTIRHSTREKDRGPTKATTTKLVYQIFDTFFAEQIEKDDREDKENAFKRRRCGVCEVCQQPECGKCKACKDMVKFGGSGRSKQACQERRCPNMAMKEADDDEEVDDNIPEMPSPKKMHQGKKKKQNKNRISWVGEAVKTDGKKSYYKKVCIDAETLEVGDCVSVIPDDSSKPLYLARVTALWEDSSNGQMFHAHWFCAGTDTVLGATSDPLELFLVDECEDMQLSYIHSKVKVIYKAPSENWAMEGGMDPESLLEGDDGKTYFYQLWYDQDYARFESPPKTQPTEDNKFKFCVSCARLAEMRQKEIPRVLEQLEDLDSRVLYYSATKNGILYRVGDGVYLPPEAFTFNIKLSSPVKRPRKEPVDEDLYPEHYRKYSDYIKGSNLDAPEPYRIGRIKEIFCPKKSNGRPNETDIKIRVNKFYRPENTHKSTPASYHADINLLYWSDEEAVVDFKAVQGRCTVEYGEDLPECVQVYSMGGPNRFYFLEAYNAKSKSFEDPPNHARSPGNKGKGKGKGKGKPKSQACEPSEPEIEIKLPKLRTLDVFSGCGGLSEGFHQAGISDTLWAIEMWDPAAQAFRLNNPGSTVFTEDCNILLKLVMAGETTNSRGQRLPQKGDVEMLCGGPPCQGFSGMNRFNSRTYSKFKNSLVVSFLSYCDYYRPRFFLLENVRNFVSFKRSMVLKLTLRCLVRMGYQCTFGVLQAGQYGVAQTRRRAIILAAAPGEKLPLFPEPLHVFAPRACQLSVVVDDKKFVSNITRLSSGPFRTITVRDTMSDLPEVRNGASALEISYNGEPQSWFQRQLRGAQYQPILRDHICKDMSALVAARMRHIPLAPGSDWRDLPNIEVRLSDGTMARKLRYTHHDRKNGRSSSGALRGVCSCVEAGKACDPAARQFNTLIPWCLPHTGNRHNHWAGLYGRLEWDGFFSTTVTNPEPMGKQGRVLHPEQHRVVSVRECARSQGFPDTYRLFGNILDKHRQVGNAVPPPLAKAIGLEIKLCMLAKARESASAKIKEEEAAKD
# STEP block: blocks human striatal-enriched tyrosine phosphatase. actives 0.25% (n = 360,000). inhibition, % at 20 µM. AID 588621. recombinant STEP, OMFP fluorogenic substrate, fluorescence;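 active = inhibition at 20 µM, scaled per plate between control wells, above about 37%, limit read from the data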;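 also: 0% = DMSO with enzyme and substrate and 100% = substrate only without enzyme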
#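 System: STEP (striatal-enriched tyrosine phosphatase) enzyme, cell-free; medium: Bis-Tris pH 6.0 buffer with DTT, detergent; dosing: 20 µM, 1% DMSO; times: reaction 20 min, ambient temperature; detection: fluorescence, 480/540 nm; read-out basis: normalized % inhibition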
# SUMO1 PPI mod: alters human SUMO1 binding to SIM partners; actives 0.33% (n = 360,000); inhibition, % at 20 µM; SUMO1 binding to a labelled peptide, TR-FRET, 1 h; P63165; in the data active = inhibition above about 37%
# Scp1 inh: inhibitors of human Scp-1 phosphatase | Q9GZU7 | Recombinant Scp1, phosphopeptide, malachite green phosphate absorbance | inhibition, % at 20 µM | actives 0.88% (n = 340,000);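 active = inhibition above about 50% at 20 µM, limit read from the data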;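 also: plate controls were DMSO wells with enzyme for no effect and wells lacking enzyme for full effect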
#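 Test system – truncated SCP-1 phosphatase (76-261aa) · Reagent – Phosphorylated 17-residue peptide substrate · Incubation – 45 min room-temperature reaction, 5 min colour, 30 min stabiliser · Detection – colorimetric phosphate reagent with accelerator and stabiliser, absorbance at 630 nm · Measure – % inhibition at 20 µM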
# Rpn11 inh: Rpn11 (human) deubiquitinase inhibition. human 26S proteasome, Ub4-pepOG fluorescence polarization; 20S core pre-blocked with epoxomicin. inhibition, % at 20 µM. actives 0.59% (n = 360,000);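 active = inhibition at 20 µM, scaled to each plate's controls, above about 33%, limit read from the data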
# The depositor's hits bear a star; . = no result given.
SMILES,LMPTP inh,DNMT1 block,STEP block,SUMO1 PPI mod,Scp1 inh,Rpn11 inh
CC(C)n1cnc2c(Nc3cccc(Cl)c3)nc(NCCCO)nc21,1.2,-4.4,-5.3,5.8,-3.0,-1.3
O=C(Nc1ccc([N+](=O)[O-])cc1Cl)c1cc(Cl)ccc1O,72.3*,-5.4,4.5,13.6,35.1,-0.7
S=c1ncc2[nH]c(=S)[nH]c2[nH]1,0.5,-1.7,-0.8,-11.0,10.4,3.8
O=C(OCC(=O)N1CCN(C(=O)c2ccco2)CC1)c1cc(-c2ccco2)nc2ccccc12,59.8*,97.0*,79.1*,26.1,87.0*,6.8
O=C1NC[C@@H](CCCCN2C[C@H](Cc3ccc(O)cc3)N(CCc3ccc(O)cc3)C(=O)C2=O)N(CCc2ccc(O)cc2)C1=O,33.5,.,.,43.8*,.,.
CC(=O)c1ccc2c(c1)C1C=CCC1C(C(=O)O)N2 (stereo unspecified),11.6,91.4*,70.2*,59.6*,75.4*,13.0
N=c1c(C(=O)NCc2ccco2)cc2c(=O)n3ccccc3nc2n1CC1CCCO1 (stereo unspecified),17.0,12.6,-2.4,-2.2,-0.4,-17.2
Oc1ccc(Cl)cc1N=Cc1sc2ccccc2c1Cl,1.7,-1.4,0.9,-13.1,-6.4,16.5
COc1ccccc1NS(=O)(=O)c1cccc(C(=O)NCC2(N3CCCCC3)CCCCC2)c1,1.0,2.0,-1.2,-0.9,-1.9,-2.0
CCN(c1ccc(C)c(C)c1)S(=O)(=O)c1ccc2c(c1)CCN2C(=O)CCC(=O)O,-0.5,-2.4,1.9,47.1*,-6.8,-1.8
Clc1cccc(-c2ccc(C3Nc4cccc5cccc(c45)N3)o2)c1,53.2*,43.6,0.3,15.1,10.6,-19.2
CCN(CC(=O)NCc1ccc(Cl)cc1)C(=O)c1cc2ccccc2o1,0.8,1.6,2.2,0.7,-4.8,3.4
CCOC(=O)Cc1csc(-n2sc3ccccc3c2=O)n1,0.6,-26.5,-0.7,10.1,73.9*,21.9
Cc1ccc(-n2ncc3c(=O)[nH]c(SCC(=O)N4CCC(C)CC4)nc32)cc1C,1.3,-1.9,-0.7,40.7*,3.5,17.9
CC(C)=CCCC(C)=CCN1C(=O)CN(C)C1=O,-1.9,0.3,5.3,1.6,.,-4.3
O=C(CSC(=S)N1CCCCC1)Nc1nc(-c2ccccc2)c(-c2ccccc2)o1,2.7,4.2,3.1,50.5*,1.1,-3.5
CCN(CC(=O)Nc1ccccc1OC)C(=O)CCc1ccccc1,-0.1,1.2,0.8,40.5*,-5.8,2.9
Cc1ccc2c3c(cccc13)-c1ccccc1C2=O,4.1,28.2,1.2,-16.5,-14.0,-52.0
Cc1ccc(C(=O)CN2C(=O)NC3(CCc4ccccc43)C2=O)s1 (stereo unspecified),0.0,1.2,3.3,2.4,-8.2,7.7
CC(C)C(=O)Nc1ccc(C(=O)N/N=C/C2CC3C=CC2C3)cc1 (stereo unspecified),-1.0,2.7,1.1,39.8*,-3.2,-4.1
NC(=O)CC(NC(=O)c1ccc(Br)cc1)c1ccc(NCc2ccc(F)cc2)c([N+](=O)[O-])c1 (stereo unspecified),2.4,28.1,-1.2,4.3,-9.8,29.5
COC(=O)c1ccc(N)cc1O,0.9,0.5,0.1,0.9,12.0,-0.5
COc1ccccc1-c1cccc([C@@H]2C[C@H]3[C@@H](CN2)CON3C)c1,-0.4,-0.3,1.2,2.0,-8.3,11.1
CCCCN(C(=O)c1c(CC)noc1C)c1c(N)n(CCC)c(=O)[nH]c1=O,-1.4,3.8,-1.6,4.8,-4.0,1.1
c1ccc(Cn2nnc3c(NCc4ccc5c(c4)OCO5)nc(C4CC4)nc32)cc1,-0.8,36.9,-0.3,-0.2,7.7,1.0
SMILES,LMPTP inh,DNMT1 block,STEP block,SUMO1 PPI mod,Scp1 inh,Rpn11 inh
O=c1[nH][nH]c2c(N=Cc3ccccc3O)ccc(F)c12,70.3*,118.0*,94.2*,91.9*,91.5*,-32.6
C=CC(=O)Nc1cccc(Nc2nc(N[C@H]3CC[C@H](N(C)C)CC3)nc3c2ncn3C(C)C)c1,8.0,-56.6,3.0,33.4,6.7,68.0*
CCCCn1cnc2c(c(CC#N)nn2-c2ccccc2)c1=N,2.7,3.4,-0.7,2.4,0.0,0.4
Cc1nn(Cc2cccc(C(=O)NC(C)c3ccc(C(C)(C)C)cc3)c2)c(C)c1[N+](=O)[O-] (stereo unspecified),4.7,-1.3,-1.1,2.5,-13.3,2.3
Cc1cccc(-c2nc(NCCCN3CCOCC3)c3ccccc3n2)c1,67.0*,-16.5,4.2,3.3,-8.5,37.0
COc1ccc2c(c1)/C(=C\c1cccc(/C=C3/C(=O)Nc4ccc(OC)cc43)n1)C(=O)N2,3.2,34.5,2.2,23.0,-10.4,8.6
CC(=O)c1sc(Nc2nc3cc4c(cc3s2)OCO4)nc1C,4.0,-3.4,1.9,40.0*,-3.0,7.5
Cc1c(O)ccc2c(CN3CCN(Cc4ccccc4)CC3)cc(=O)oc12,-2.0,2.4,-1.7,-10.1,2.2,15.2
CSc1ccc(CN(C)CC(=O)Nc2c(F)cccc2F)cc1,-0.8,-0.2,-0.8,2.3,-13.8,5.3
COc1ccc(-c2csc(N3CCN(c4cc(C)nc5ccccc45)CC3)n2)cc1OC,84.2*,-10.3,2.8,-12.8,3.5,1.7
Nc1cc(N)nc(SCC(=O)NC2CCCCCCC2)n1,2.1,1.9,0.0,2.6,-2.0,2.2
Brc1ccc2c(c1)-c1ccccc1C1=NCCN12,5.7,53.4*,3.7,0.7,.,9.4
CCN(Cc1ccccc1)C(=O)C1CCN(Cc2ccc(SC)cc2)CC1,-0.6,-1.0,0.1,42.5*,-5.4,0.6
Cc1cc(C)c(S(=O)(=O)NCC2CCC(C(=O)NCCCN3CCC(C)CC3)CC2)c(C)c1 (stereo unspecified),0.5,-2.3,0.6,5.8,29.4,-7.2
CC1=NN(c2ccccc2)C(=O)/C1=C/c1cccs1,1.5,6.2,-1.6,-0.1,-5.3,-7.3
CC1(C)Cc2c(C#N)c(N3CCN(C(=O)c4ccco4)CC3)nc(-c3ccco3)c2CS1,-0.3,4.2,-7.8,3.6,55.8*,-6.0
COCC(=O)OC1CCn2c1nc1c2C(=O)C(C)=C(NC(C)=O)C1=O (stereo unspecified),4.8,87.7*,2.1,18.6,4.0,-2.3
CC(/C=N/n1c(-c2ccc(C)cc2)n[nH]c1=S)=C\c1ccco1,1.4,2.8,1.8,-5.1,7.3,6.0
O=C(Nc1cccc(Cl)c1)c1cc(N=Nc2ccc([N+](=O)[O-])cc2Cl)ccc1O,12.5,-22.0,31.9,100.2*,70.6*,.
Cc1cc(C)n(CC(O)Cn2c(C)c(C)c3ccccc32)n1 (stereo unspecified),1.1,0.9,-1.7,-6.6,-13.1,44.4*
COc1ccc2sc3cccc(NCCN(C)C)c3c(=O)c2c1,1.1,55.5*,3.2,-45.0,.,26.8

# Bioassay records from PubChem BioAssay.
